Hits are enriched below; roughly 5.3% of the tested compounds scored in any of these assays.
CSC inhib: cancer stem cell inhibition; cancer stem cell-like cells viability, luminescence; inhibition, % at 7.5 µM; 1.1% of 300,000 active; AID 2717; in the data active means inhibition above about 75%; inconclusive means no clear call, values can overlap the other calls; tested in HMLE shEcad cells
T cruzi inh: T. cruzi replication inhibition. T. cruzi beta-gal in NIH3T3, luminescence, 90 h. inhibition, % (no concentration beside the values). 1.4% of 300,000 active;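 active means mean inhibition across valid replicates above about 55%, limit read from the data; inconclusive means mean below that limit but half or more replicates reach it; inactive means mean below it, under half of replicates reach it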;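 further: signal also drops with host cell toxicity which is not excluded here; 0% = plate median of DMSO wells and 100% = zero luminescence signal; higher percent means less beta-gal luminescence so fewer parasites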
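Read-out: Parasite load inhibition, % | Test system: Mouse NIH/3T3 fibroblasts infected with β-gal-expressing T. cruzi Tulahuen C4 | Amount: 5,000 cells/well | Medium: DMEM, 2% fetal bovine serum | Signal: GalScreen β-gal luminescence, detergent lysis, 60 min | Timing: 3 h attach, ≥90 h co-culture | Also added: Tulahuen C4 trypomastigotes, 5000/well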
Mdm2 MdmX PPI: inhibitors of human Mdm2/MdmX interaction. inhibition, % at 8 µM. 3% of 330,000 active. SaOS-2 split-luciferase Mdm2/MdmX complementation, luminescence;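 active means inhibition of at least 50% at 8 µM in the primary screen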
Target sequence (O15151 whole entry, looked up): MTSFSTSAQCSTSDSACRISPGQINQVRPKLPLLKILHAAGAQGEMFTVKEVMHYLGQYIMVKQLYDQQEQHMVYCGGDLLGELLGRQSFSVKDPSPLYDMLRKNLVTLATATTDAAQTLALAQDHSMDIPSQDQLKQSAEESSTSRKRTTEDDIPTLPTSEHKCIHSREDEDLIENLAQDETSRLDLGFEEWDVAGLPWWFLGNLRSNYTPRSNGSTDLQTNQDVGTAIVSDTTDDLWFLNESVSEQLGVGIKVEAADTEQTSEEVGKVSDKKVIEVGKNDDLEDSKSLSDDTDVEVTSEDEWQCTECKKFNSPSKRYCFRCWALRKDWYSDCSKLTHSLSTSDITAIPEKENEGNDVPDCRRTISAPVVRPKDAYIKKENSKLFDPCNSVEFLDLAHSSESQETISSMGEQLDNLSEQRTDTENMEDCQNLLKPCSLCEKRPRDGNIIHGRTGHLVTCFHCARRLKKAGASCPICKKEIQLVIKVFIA
Target sequence (Q00987 whole entry, looked up): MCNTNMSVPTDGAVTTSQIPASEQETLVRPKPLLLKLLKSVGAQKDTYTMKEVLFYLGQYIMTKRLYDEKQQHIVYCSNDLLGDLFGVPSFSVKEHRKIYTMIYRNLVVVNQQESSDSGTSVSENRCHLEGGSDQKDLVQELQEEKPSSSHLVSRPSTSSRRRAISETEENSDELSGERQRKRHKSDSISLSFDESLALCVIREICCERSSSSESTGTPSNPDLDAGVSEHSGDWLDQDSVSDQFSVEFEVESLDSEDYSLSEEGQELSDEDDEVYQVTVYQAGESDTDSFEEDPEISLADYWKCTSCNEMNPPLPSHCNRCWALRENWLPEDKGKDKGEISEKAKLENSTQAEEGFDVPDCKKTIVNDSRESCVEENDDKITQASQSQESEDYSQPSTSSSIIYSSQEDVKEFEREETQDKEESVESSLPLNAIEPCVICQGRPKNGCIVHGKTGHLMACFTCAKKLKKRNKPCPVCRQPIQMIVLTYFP
Calb FLC: C. albicans growth modulation with fluconazole | C. albicans CaCi-2 (fluconazole-resistant clinical isolate) + fluconazole, Alamar Blue growth, 48 h | growth inhibition, % (no concentration beside the values) | 0.57% of 300,000 active | AID 1979;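 active means growth inhibition above about 58% in most replicates, limit read from the data, passing the limit was not always enough; inconclusive means exactly half the replicates above a set limit; inactive means most replicates below a set limit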;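 further: all wells also contain fluconazole at 8 µg/ml as a sub-toxic cotreatment; 0% = median of DMSO wells and 100% = median of geldanamycin control wells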
NALP3 yeast inh: inhibitors of NALP3 inflammasome in yeast. Yeast reconstituted NLRP3/ASC/caspase-1, beta-gal luminescence, 24 h. inhibition, % at 10 µM. 0.39% of 330,000 active;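 active means inhibition of 50% or more; inactive means inhibition below 50%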;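 further: plate controls were induced DMSO wells for no effect and uninduced yeast grown without galactose for full effect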
Beta apoptosis: beta cell apoptosis inhibition; INS-1E cytokine-induced death, ATP luminescence, 48 h; percent of positive-control rescue, neutral wells zero; protection from apoptosis, % (no concentration beside the values); 0.8% of 300,000 active; AID 435005;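 active means Every replicate reaches about 75%, or at least half do and their mean reaches it too, limit read from the data; inconclusive means At least half of replicates reach the limit but their mean does not; inactive means Under half of replicates reach the limit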;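 further: 0% = cytokine-treated negative control wells and 100% = positive control rescue; higher means more ATP so stronger rescue from cytokine killing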
Mdm2 MdmX conf: confirmation of human Mdm2/MdmX interaction inhibitors | AID 489028 | 55% of 10,000 active | Mdm2-MdmX binding, luminescent assay | inhibition, % at 8 µM | shares compounds with Mdm2 MdmX PPI; in the data active means inhibition above about 40%
Full FLuc ctr: inhibits full-length luciferase, flagging false Mdm2/MdmX hits | shares compounds with Mdm2 MdmX PPI | SaOS-2 full-length luciferase counterscreen, luminescence | inhibition, % at 8 µM | 77% of 6,200 active;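 active means mean inhibition at 8 µM reaching about 37%, which flags the compound as non-specific, limit read from the data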;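 further: p53-null SaOS-2 cells with luciferase driven by a doxycycline-inducible promoter; compound on cells about two nights before reading with doxycycline added after day one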
Starred values were filed as active, the others as inactive; ? = inconclusive; nt = no result shown.

SMILES | CSC inhib | T cruzi inh | Mdm2 MdmX PPI | Calb FLC | NALP3 yeast inh | Beta apoptosis | Mdm2 MdmX conf | Full FLuc ctr
CN(c1ncnc(N)c1[N+](=O)[O-])C1CCCCC1 | -9.4 | -20.8 | 80.2* | 1.0 | 17.7 | -26.1 | 81.6* | 51.3*
O=C(c1cc(Cl)nc2ccccc12)N1CCN(S(=O)(=O)c2ccccc2[N+](=O)[O-])CC1 | 5.7 | 14.2 | 18.8 | -6.5 | 14.9 | 4.7 | nt | nt
COc1ccc(NC(=O)Cn2nnc(C(=O)NCc3ccc4c(c3)OCO4)c2N)cc1 | 2.5 | 5.5 | 41.7 | -8.6 | 2.0 | -6.3 | nt | nt
COc1cc(C(=O)Nc2ccc(Cl)c([N+](=O)[O-])c2)cc(OC)c1OC | -6.9 | 6.5 | 56.8* | -2.5 | 3.3 | 7.6 | 5.1 | nt
O=C1N(c2ccc(Cl)c(Cl)c2)CN(Cc2ccccc2)CN1n1cnnc1 | -4.0 | -4.4 | 9.7 | 6.4 | 11.2 | -2.3 | nt | nt
CCCCC(=O)NC(=S)Nc1cccc(C(=O)O)c1 | -7.8 | 5.2 | -6.1 | 5.9 | 15.3 | -4.9 | nt | nt
Cc1cc(C(=O)N(C)C)sc1-c1ccccc1 | -1.0 | -12.6 | -70.5 | -4.2 | 29.9 | -2.7 | nt | nt
COc1ccc(NC(=O)c2ccco2)cc1NC(=O)c1ccco1 | -1.3 | -0.8 | -26.7 | -6.9 | -1.4 | 4.7 | nt | nt
O=C1C2C3CCC(C3)C2C(=O)N1CNc1ccccc1 (centres undefined) | 0.8 | 6.1 | 6.9 | -0.8 | 1.0 | -6.6 | nt | nt
COc1ccc(C(=O)NNC(=O)CCc2ccccc2OC)cc1 | nt | 4.8 | 23.4 | 3.2 | 5.2 | -5.1 | nt | nt
CC(=O)Nc1ccc(-c2cc(-c3ccc(NC(C)=O)cc3)nc(-c3ccccc3)n2)cc1 | -1.3 | 5.2 | 58.5* | -7.8 | 6.1 | -0.7 | 33.9 | nt
CCCOc1ccc(/C=N/Nc2cccc([N+](=O)[O-])c2)c(O)c1 | 112.9* | 42.4 | 76.7* | -36.0 | 28.0 | 31.5 | -13.2 | nt
O=C(CC1Oc2ccccc2NC1=O)NCc1ccccc1 (centres undefined) | -2.0 | -2.5 | 3.3 | -3.2 | 6.1 | nt | nt | nt
CCOC(=O)N1CCN(C(=O)c2ccc(Cn3c(=S)[nH]c4cc(OCC)c(OCC)cc4c3=O)cc2)CC1 | 7.6 | -9.7 | 54.2* | 14.8 | 10.6 | 13.7 | 30.6 | nt
COc1ccc(C(=O)Nc2ccc(NC(=O)c3ccccn3)cn2)cc1 | nt | -12.4 | -17.0 | 12.6 | 33.9 | nt | nt | nt
C=CCc1cccc2cc(C(=O)NNC(=O)c3ccncc3)c(=O)oc12 | -7.0 | -0.2 | -17.2 | ? | 19.0 | nt | nt | nt
COc1nc(/C=C/N(C)C)c([N+](=O)[O-])c(OC)n1 | 3.4 | 1.3 | 52.0* | 0.0 | -2.3 | -5.8 | 21.8 | nt
Oc1ccc(C[C@@H]2CNCCN2CCC23CC4CC(CC(C4)C2)C3)cc1 | 13.5 | 41.2 | 73.0* | -1.2 | 12.4 | -2.6 | 23.6 | 63.9*
CC(/C=N/n1c(-c2cccnc2)n[nH]c1=S)=C\c1ccccc1 | 0.7 | 1.4 | 22.0 | 10.8 | 11.8 | 5.6 | nt | nt
O=C(NCc1ccc2[nH]c3c(c2c1)CCCC3)c1ccc(S(=O)(=O)N2CCCCC2)cc1 | -4.5 | 8.0 | 23.8 | -4.1 | 11.5 | 6.7 | nt | nt
Cc1oc(-c2cccc(Cl)c2)nc1CN1CCC(C(=O)NCCCN2CC(C)CC(C)C2)CC1 (centres undefined) | -14.5 | ? | 99.7* | -12.5 | 5.3 | 9.0 | 98.4* | 52.7*
C/C(=N/Nc1ccccc1[N+](=O)[O-])c1ccc(C)c([N+](=O)[O-])c1 | nt | -2.1 | 70.3* | -4.1 | 1.7 | nt | 16.5 | nt
COc1ccc(C(=O)C(c2ccccc2)N2CCOCC2)cc1 (centres undefined) | -9.3 | 7.2 | 13.0 | 1.9 | -48.9 | -0.2 | nt | nt
COc1cc2oc(=O)cc(-c3ccc(-c4ccc(CO)cc4)cc3)c2c(OC)c1OC | nt | nt | 68.3* | nt | nt | nt | 64.5* | 48.1*
CCCC(=O)N/C(N)=N/c1nc(C)c2cc(C)ccc2n1 | 10.9 | -1.5 | 30.7 | -10.6 | 6.1 | 2.0 | nt | nt
SMILES | CSC inhib | T cruzi inh | Mdm2 MdmX PPI | Calb FLC | NALP3 yeast inh | Beta apoptosis | Mdm2 MdmX conf | Full FLuc ctr
COC(=O)c1cccc(NC(=O)NC(=O)c2ccc(Cl)cc2)c1 | 32.4 | -1.0 | 68.9* | 2.5 | -0.9 | 7.9 | 42.8* | 73.0*
COc1ccc(-c2oc3ncnc(NCCCN(C)C)c3c2-c2ccc(OC)cc2)cc1 | 9.4 | 40.1 | 96.6* | -0.3 | 13.8 | 8.4 | 42.0* | 28.6
Cc1ccccc1Nc1nnc(SCc2nc3ccccc3c(=O)[nH]2)s1 | -9.2 | -6.1 | 27.2 | -7.3 | -0.5 | 7.0 | nt | nt
CCN1CCN(c2ccc(S(=O)(=O)N3CCCCC3)cc2NC(=O)c2cccc(Cl)c2)CC1 | -7.0 | 44.5 | 17.2 | 1.7 | 5.5 | 5.8 | nt | nt
COCCn1c(SC(C)C(=O)Nc2ccc3c(c2)OCCO3)nc2ccccc2c1=O (centres undefined) | -11.9 | 6.8 | 8.0 | -1.9 | -11.4 | -1.8 | nt | nt
COc1ccc(CN2CCNC(=O)C2CC(=O)N(C)Cc2ccno2)c(F)c1 (centres undefined) | -8.0 | -0.1 | 12.7 | -3.0 | 9.9 | -5.5 | nt | nt
Cc1ccc(C)c(C(=O)Cn2ncc(Cl)c(Cl)c2=O)c1 | 56.4 | -25.1 | 96.6* | -13.4 | 20.4 | -11.9 | 84.2* | 31.7
Cc1ccc(C(=O)NN(C)c2nc3ccccc3nc2C(F)(F)F)cc1 | 53.5 | 2.0 | 69.9* | -5.6 | 16.3 | nt | 53.7* | 61.4*
Cn1nnc(NC(=S)NC(=O)c2cccc3c(Br)cccc23)n1 | -7.4 | -8.4 | -6.4 | 3.4 | 41.3 | -7.8 | nt | nt
C/C(=N/NC(=O)c1cccs1)c1ccc(NC(=O)COc2ccc(Cl)cc2Cl)cc1 | 21.5 | 1.6 | 75.0* | nt | 8.1 | 2.0 | 11.2 | nt
COc1ccc(/C=N/N=C2/NC(=O)C(c3ccccc3)(c3ccccc3)S2)cc1 | 15.3 | -25.4 | 61.4* | -3.7 | 12.0 | 4.9 | 19.9 | nt
CC(OC(=O)c1cc(S(=O)(=O)N2CCOCC2)ccc1F)C(=O)NCC1CCCCC1 (centres undefined) | -16.6 | nt | 13.0 | nt | -10.3 | -6.6 | nt | nt
Clc1ccc2c(N/N=C/c3ccccc3Br)ccnc2c1 | 49.9 | 55.5* | 100.5* | -5.1 | 29.7 | 43.4 | 81.8* | 52.2*
N=c1c(C(=O)NCC2CCCO2)cc2c(=O)n3ccccc3nc2n1Cc1ccccc1Cl (centres undefined) | -12.1 | -0.1 | 64.1* | 51.1 | 7.1 | 25.8 | 25.9 | nt
O=C(Cn1ncc(Cl)c(Cl)c1=O)Nc1ccc2c(c1)OCO2 | nt | nt | 100.3* | nt | 19.7 | -6.7 | 82.8* | 57.2*

Assay outcomes as filed in PubChem BioAssay.
